Screening data: PubChem BioAssay, Johns Hopkins Ion Channel Center
TRPC4 agonist – TRPC4 (mouse) channel activation | Q9QUQ5 | AID 2237 | HEK293 TRPC4beta/mu-opioid, Fluo4 calcium fluorescence; stronger effect = higher value | B-score at 10 µM | hit rate 0.49% among 310,000;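 active = B-score above 5 SD of library B-scores, and initial fluorescence ratio not above library mean plus 5 SD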;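 note: positive B-score marks a calcium rise read as TRPC4 activation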
Target sequence (Q9QUQ5 whole entry, looked up): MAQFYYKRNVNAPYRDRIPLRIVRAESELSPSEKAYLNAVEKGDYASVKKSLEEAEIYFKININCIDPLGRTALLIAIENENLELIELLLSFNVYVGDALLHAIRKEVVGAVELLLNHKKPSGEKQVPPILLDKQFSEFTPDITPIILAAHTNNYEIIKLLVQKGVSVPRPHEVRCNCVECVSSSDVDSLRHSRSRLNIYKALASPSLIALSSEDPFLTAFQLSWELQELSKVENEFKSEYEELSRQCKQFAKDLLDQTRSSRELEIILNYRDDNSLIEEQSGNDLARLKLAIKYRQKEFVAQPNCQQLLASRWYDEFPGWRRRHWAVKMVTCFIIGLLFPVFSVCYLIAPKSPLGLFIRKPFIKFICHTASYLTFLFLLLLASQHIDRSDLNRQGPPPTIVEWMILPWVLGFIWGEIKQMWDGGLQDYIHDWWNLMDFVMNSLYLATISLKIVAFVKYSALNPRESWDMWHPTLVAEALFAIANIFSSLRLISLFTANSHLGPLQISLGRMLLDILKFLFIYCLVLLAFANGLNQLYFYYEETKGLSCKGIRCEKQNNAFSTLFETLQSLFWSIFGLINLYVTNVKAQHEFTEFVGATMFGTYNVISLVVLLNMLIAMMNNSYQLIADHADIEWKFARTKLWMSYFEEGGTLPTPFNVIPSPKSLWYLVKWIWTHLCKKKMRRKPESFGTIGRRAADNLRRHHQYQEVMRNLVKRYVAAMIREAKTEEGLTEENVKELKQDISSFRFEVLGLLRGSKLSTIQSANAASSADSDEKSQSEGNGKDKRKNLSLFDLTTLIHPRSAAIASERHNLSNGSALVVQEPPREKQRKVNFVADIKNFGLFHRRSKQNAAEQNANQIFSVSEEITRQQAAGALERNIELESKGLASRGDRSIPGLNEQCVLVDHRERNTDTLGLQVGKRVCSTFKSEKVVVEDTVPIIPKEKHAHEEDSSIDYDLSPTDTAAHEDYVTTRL
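Material: HEK293 stable line with TRPC4beta plus mu-opioid receptor; technique: Fluo4 calcium-sensitive dye fluorescence, kinetic, 1 Hz baseline; timing: Fluo4 dye loading 45 min at room temperature, 110 s recording; controls: assay buffer as low control, maximal DAMGO as high control; read-out: integrated baseline-normalised fluorescence ratio, converted to per-well B score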
TRPC4 inh – TRPC4 (mouse) channel inhibition; Q9QUQ5; HEK293 TRPC4beta/mu-opioid, DAMGO-evoked Fluo4 calcium flux; stronger effect = lower value; B-score at 10 µM; hit rate 0.39% among 300,000;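 active = B-score over 3 SD under the library average, no early fluorescence shift, positive overall ratio signal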
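Material: HEK293 cells with stable TRPC4beta plus mu-opioid receptor expression; probe or stimulus: DAMGO in two steps, submaximal then maximal; technique: Fluo4 calcium fluorescence by kinetic imaging, 5 s 1 Hz baseline; measure: integrated fluorescence ratio relative to baseline, converted to per-well B score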
TRPC4 potent – TRPC4 (mouse) allosteric potentiation; AID 2227; B-score at 10 µM; HEK293 TRPC4beta/mu-opioid, DAMGO EC20, Fluo-4 Ca2+ flux; stronger effect = higher value; Q9QUQ5; hit rate 0.42% among 310,000;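 active = B-score of calcium response area above 5 SD of library B-scores, with initial fluorescence ratio within 5 SD of library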;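 note: B-score of integrated fluorescence ratio over time as area under calcium response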
TRPC6 inhibitor – inhibitors of mouse TRPC6 channel | HEK293-TRPC6, membrane potential dye, ACh-evoked depolarization; stronger effect = lower value | B-score at 10 µM | hit rate 1.1% among 310,000 | AID 2553;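 active = B-score under library mean minus 3 SD, initial fluorescence not abnormally high, positive integrated signal ratio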;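 note: B-score derived from integrated fluorescence ratio over the kinetic read; more negative B-score means stronger inhibition of depolarization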
TRPC6 act – activators of mouse TRPC6 channel | Q61143 | HEK293-TRPC6 membrane potential dye fluorescence; stronger effect = higher value | B-score at 10 µM | hit rate 0.13% among 310,000 | AID 2550;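 active = B-score of the integrated fluorescence ratio above library mean plus 3 SD, and starting fluorescence ratio within library mean plus 5 SD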;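 note: higher score means more depolarization so channel activation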
The depositor's hits bear a star; i = inactive. The list is not random: actives were taken first. Their share in the collection is about 2.3%.

SMILES | TRPC4 agonist | TRPC4 inh | TRPC4 potent | TRPC6 inhibitor | TRPC6 act
O=C(N/N=C/c1cccnc1)c1ccccc1OCc1ccc(Br)cc1 | i | i | i | i | i
COc1ccc(C(CNC(=O)c2cccc(Br)c2)N2CCCC2)cc1 (configuration not stated) | 89* | i | i | i | i
Cc1ccc2c(CN(C)Cc3cccc(Cl)c3)cc(=O)oc2c1C | i | i | 11* | i | i
COc1ccc(CCNC(=O)c2c(O)c3ccccc3[nH]c2=O)cc1 | i | i | i | i | i
O=C(N/C(=C\c1ccccc1)C(=O)N1CCCCC1)c1ccc(Br)o1 | i | i | i | i | i
CC1(C#CC[N+]2(C)CCCCC2)CCC2C(O1)c1ccccc1OC2(C)C (configuration not stated) | i | i | 21* | i | i
Cc1ccc(N(C(=O)c2snc(C(N)=O)c2N)C(C(=O)NCC2CCCO2)c2ccc(C)o2)c(C)c1 (configuration not stated) | i | -7* | i | i | i
COc1ccccc1Cn1c(C)nc2ccccc21 | i | i | i | i | i
COc1cc(/C=C2\SC(=O)N(c3ccccc3Cl)C2=O)cc([N+](=O)[O-])c1O | i | -9* | i | i | i
N=c1ccn(Cc2ccc(Cl)cc2)cc1 | i | i | i | i | i
Cc1cccc(C)c1OCCCN1CCCC1 | i | i | 14* | i | i
OC(COc1ccc2ccccc2c1Br)Cn1ccnc1 (configuration not stated) | i | i | i | i | i
Cc1ccc(-c2nnc3ccc(SCC(=O)Nc4cc(C)on4)nn23)cc1 | i | i | i | i | i
CCCCN(CC)CCNC(=O)c1ccc2c(Cl)c3c(nc2c1)CCC3 | 132* | i | 12* | i | i
C=C(C)CSc1nc2c(c(=O)[nH]c(=O)n2C)n1CCC(C)C | i | i | i | i | i
CC(C)[C@H](Nc1ccc(C(F)(F)F)cc1[N+](=O)[O-])C(=O)O | i | i | i | i | i
COc1cc(CNCCCN2CCOCC2)cc(Br)c1OCc1ccc(Cl)cc1 | i | -6* | i | i | i
O=C(OCC(=O)N1CCOCC1)c1cccc(S(=O)(=O)N2CCCc3ccccc32)c1 | i | i | 15* | i | i
O=S1(=O)CC(O)C(NCCO)C1 (configuration not stated) | i | i | i | i | i
Cc1cc(-c2ccc(C)c(S(=O)(=O)N3CCN(c4ccc([N+](=O)[O-])cc4)CC3)c2)on1 | i | i | i | i | i
CCOc1ccccc1OCCCCCc1c(C)n[nH]c1C | i | i | i | i | i
CCOC(=O)C(=NC1CCS(=O)(=O)C1)NNc1ccccc1Cl (configuration not stated) | i | i | 47* | i | i
CCC1CCCCN1S(=O)(=O)c1ccc(C(=O)Nc2nnc(-c3ccccc3Cl)o2)cc1 (configuration not stated) | 65* | i | i | i | i
COC(=O)/C=C/C(=O)Nc1cccc(C(F)(F)F)c1 | i | i | i | i | i
CCOC(=O)C1(CC2CC2)CCN(Cc2ccc(O)c(Cl)c2)CC1 | 75* | -7* | i | i | i
SMILES | TRPC4 agonist | TRPC4 inh | TRPC4 potent | TRPC6 inhibitor | TRPC6 act
O=C(O)c1ccccc1-c1ncc(-c2ccccc2)o1 | i | i | i | i | i
Cc1ccc(OCCC(=O)OCC(=O)N2CCN(S(=O)(=O)c3ccc(C)cc3)CC2)cc1 | i | i | i | i | i
CCc1ccc(OCCOCC(O)CNC2CCCC2)cc1 (configuration not stated) | i | -5* | i | i | i
CC(=O)N1CCN(c2ccc(S(=O)(=O)NCCN(C(C)C)C(C)C)cc2[N+](=O)[O-])CC1 | i | i | i | i | i
CCN1CCN(c2ccc(S(=O)(=O)N3CCCCC3)cc2NC(=O)CC(C)c2ccccc2)CC1 (configuration not stated) | 118* | i | i | i | i
O=[N+]([O-])c1cccc(N(CC(O)CN2CCCC2)S(=O)(=O)c2ccccc2)c1 (configuration not stated) | i | -8* | i | i | i
